The values that follow come from ChEMBL document CHEMBL3526115, “Differences in the pharmacokinetics of 4-amino-3-chlorophenyl hydrogen sulfate, a metabolite of resatorvid, in rats and dogs” (Drug Metab Dispos, 2012).

Series [1] is described as follows: Renal clearance in Crj:CD(SD)IGS rat at 0.5 mg/kg, iv administered as bolus dose measured from 0 to 24 hrs by HPLC-based liquid scintillation counting analysis. The format is ADME, organism-based, Kidney. Also noted: dose 0.5 mg/kg, route intravenous. The settings on record: in vivo. The gist of the method:
(§1)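 After a 0.5 mg/kg iv bolus of [14C]M-III, urine was collected 0–24 h (rat) or 0–168 h (dog) and injected directly onto HPLC with fraction collection and scintillation counting. M-III in urine was derived from the urinary 14C excretion ratio and the [14C]M-III composition. CLrenal = urinary M-III amount / AUC0–24 h (rat) or AUC0–168 h (dog). Unbound CLrenal = CLrenal / free fraction.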

Series [2] is described as follows: Drug uptake in Crj:CD(SD)IGS rat plasma at 0.5 mg/kg, iv administered as bolus dose after 5 mins by HPLC-based liquid scintillation counting analysis. Details: dose 0.5 mg/kg, route intravenous. The format is ADME, organism-based. Put shortly: (§2)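 [14C]M-III in saline given as a single iv bolus at 0.5 mg/kg to male rats (tail-vein blood, 5 min–24 h) or male beagle dogs (cephalic-vein blood, 5 min–168 h). Heparinized plasma counted for radioactivity; M-III quantified by HPLC with fraction collection and liquid scintillation counting. C5 min read directly; terminal t1/2 by linear regression, kel = ln2/t1/2, Vd = dose/back-extrapolated C0, CLtot = dose/AUCinf. Mean ± S.D., n = 3.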

For series [3], the system named is Plasma. Description: Plasma concentration in Crj:CD(SD)IGS rat at 0.125 mg/hr, iv administered as continuous infusion by HPLC based liquid scintillation counting analysis. The format is ADME, organism-based. The settings on record: in vivo. Put shortly:
(§3)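 Rats were continuously infused iv with [14C]M-III at 0.125 mg/rat/h, plus probenecid (4.7, 9.4, 18.6 mg/rat/h) or vehicle. Femoral-artery blood was taken at 0.5, 1, 2, 3 and 4 h, with terminal aortic blood at 5 h. Plasma radioactivity was measured, with probenecid quantified by HPLC-UV at 240 nm against spiked-plasma calibration from 0.1 to 100 µg/ml.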

Series [4] can be described thus: Plasma concentration in Crj:CD(SD)IGS rat at 0.125 mg/hr, iv administered as continuous infusion measured after 3 hrs by HPLC based liquid scintillation counting analysis in presence of probenecid. The settings on record: with probenecid (dose not stated). The format is ADME, organism-based. The gist of the method:
as §3

Series [5] in a line: In vitro plasma protein binding in dog at 0.5 ug/ml by ultrafiltration method. The settings on record: read-out: PPB (converted). The format is ADME, cell-free, Canis lupus familiaris. Put shortly:
(§4)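 [14C]M-III in saline was added to rat or dog plasma at final 0.5, 5 and 50 µg/ml. Plasma was ultrafiltered by centrifugation at 1500g and 37°C for 10 min, and 14C was measured in plasma and filtrate. Mean ± S.D., n = 3.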

A short description of series [6]: In vitro plasma protein binding in rat at 50 ug/ml by ultrafiltration method. The format is ADME, cell-free. The settings on record: read-out: PPB (converted). The gist of the method:
as §4

The nature of series [7]: Total body clearance in Crj:CD(SD)IGS rat at 0.125 mg/hr, iv administered as continuous infusion by HPLC based liquid scintillation counting analysis. The format is ADME, organism-based. The settings on record: in vivo. Put shortly: (§5)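 Rats received a continuous iv infusion of [14C]M-III at 0.125 mg/rat/h, with probenecid co-infused at 16, 31 or 62 mg/h/kg or vehicle alone, for 5 h. Arterial plasma was sampled during infusion. CLtot = infusion rate / steady-state plasma M-III (120–180 min). Unbound fraction was measured by ultrafiltration of 5-h plasma (10,000 MWCO, 1500g, 37°C, 10 min). CLint = CLtot / unbound ratio.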

A short description of series [8]: Unbound fraction in Crj:CD(SD)IGS rat plasma at 0.125 mg/hr, iv administered as continuous infusion by ultrafiltration method in presence of 16 mg/hr/kg probenecid. The settings on record: with probenecid 16 mg/hr/kg. The format is ADME, organism-based. Put shortly:
as §5

Series [9] is described as follows: Total body clearance in Crj:CD(SD)IGS rat at 0.5 mg/kg, iv administered as bolus dose by HPLC-based liquid scintillation counting analysis. The format is ADME, organism-based. Details: dose 0.5 mg/kg, route intravenous. The settings on record: in vivo. The gist of the method:
as §2

In series [10] the test system is Rattus norvegicus. In words: Intrinsic total body clearance in Crj:CD(SD)IGS rat at 0.125 mg/hr, iv administered as continuous infusion by HPLC based liquid scintillation counting analysis in presence of 31 mg/hr/kg probenecid. The format is ADME, organism-based. The settings on record: in vivo. Put shortly:
as §5

Series [11] in a line: Drug recovery in Crj:CD(SD)IGS rat urine at 0.5 mg/kg, iv administered as bolus dose measured from 0 to 24 hrs by HPLC analysis. Details: dose 0.5 mg/kg, route intravenous. The format is ADME, organism-based. The settings on record: read-out: Drug recovery. The gist of the method:
as §1

Series [12] in a line: Drug excretion in Beagle dog urine assessed as excretion ratio of [14C] at 0.5 mg/kg, iv administered as bolus dose measured from 0 to 168 hrs by HPLC-based liquid scintillation counting analysis. The format is ADME, organism-based, Canis lupus familiaris. Details: dose 0.5 mg/kg, route intravenous. The settings on record: in vivo. The gist of the method:
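Male rats in metabolic cages with urine/feces separator, or beagle dogs, after a 0.5 mg/kg iv bolus of [14C]M-III in saline. Radioactivity in urine and feces collected 0–24 h (rats) or 0–168 h (dogs) was counted and expressed as percent of dose. Mean ± S.D., n = 3.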

Series [13] can be described thus: Apparent volume of distribution in Beagle dog at 0.5 mg/kg, iv administered as bolus dose by HPLC-based liquid scintillation counting analysis. The format is ADME, organism-based, Canis lupus familiaris. Also noted: dose 0.5 mg/kg, route intravenous. The settings on record: in vivo, read-out: Vd(app). Put shortly: as §2
Series [14] in a line: Unbound fraction in Crj:CD(SD)IGS rat plasma at 0.125 mg/hr, iv administered as continuous infusion by ultrafiltration method in presence of 62 mg/hr/kg probenecid. The format is ADME, organism-based. The settings on record: with probenecid 62 mg/hr/kg (co-administered). Put shortly:
as §5

Series [15] can be described thus: Terminal half life in Crj:CD(SD)IGS rat at 0.5 mg/kg, iv administered as bolus dose by HPLC-based liquid scintillation counting analysis. Also noted: dose 0.5 mg/kg, route intravenous. The format is ADME, organism-based. The settings on record: in vivo, read-out: beta t1/2 (converted). Put shortly: as §2
Series [16] is described as follows: Elimination rate constant in Beagle dog at 0.5 mg/kg, iv administered as bolus dose by HPLC-based liquid scintillation counting analysis. The format is ADME, organism-based, Canis lupus familiaris. Details: dose 0.5 mg/kg, route intravenous. The settings on record: in vivo. Put shortly: as §2
Series [17] is described as follows: In vitro plasma protein binding in rat at 5 ug/ml by ultrafiltration method. The format is ADME, cell-free. The settings on record: read-out: PPB (converted). Put shortly:
as §4

The test system of series [18] is Rattus norvegicus. In words: Intrinsic total body clearance in Crj:CD(SD)IGS rat at 0.125 mg/hr, iv administered as continuous infusion by HPLC based liquid scintillation counting analysis. The format is ADME, organism-based. The settings on record: in vivo. The gist of the method:
as §5

The test system of series [19] is Rattus norvegicus. Description: Intrinsic total body clearance in Crj:CD(SD)IGS rat at 0.125 mg/hr, iv administered as continuous infusion by HPLC based liquid scintillation counting analysis in presence of 16 mg/hr/kg probenecid. The format is ADME, organism-based. The settings on record: in vivo. The gist of the method:
as §5

Series [20] can be described thus: Total body clearance in Crj:CD(SD)IGS rat at 0.125 mg/hr, iv administered as continuous infusion by HPLC based liquid scintillation counting analysis in presence of 31 mg/hr/kg probenecid. The format is ADME, organism-based. The settings on record: in vivo, with probenecid 31 mg/hr/kg. Put shortly:
as §5

A short description of series [21]: Ratio of drug level in kidney to plasma in Crj:CD(SD)IGS rat at 0.25 mg/hr, iv administered as continuous infusion by HPLC-based liquid scintillation counting analysis. The format is ADME, organism-based. Put shortly:
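Rats received [14C]M-III in saline by continuous jugular-vein infusion for 4 h (0.5 mg/rat/h per methods; 0.25 mg/h in legend), then aortic blood and kidneys were collected. Dogs received a 0.5 mg/kg iv bolus, with blood and kidneys (cortex and medulla separated) collected at 24 h. 14C was measured in tissue homogenates and plasma as a tissue/plasma ratio. Rat n = 3, dog n = 2.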

A short description of series [22]: Terminal half life in Beagle dog at 0.5 mg/kg, iv administered as bolus dose by HPLC-based liquid scintillation counting analysis. The format is ADME, organism-based, Canis lupus familiaris. Also noted: dose 0.5 mg/kg, route intravenous. The settings on record: in vivo, read-out: beta t1/2 (converted). Put shortly:
as §2

For `N[14c]1[14cH][14cH][14c](OS(=O)(=O)O)[14cH][14c]1Cl`, the CL renal in [1] is 9.47 mL/min/kg. This molecule returned a concentration at 5 min in [2] of 2290 ng/mL. The Cp in series [3] was 600 ng/mL. Moreover, the concentration at 3 h in series [4] came out at 3600 ng/mL. Also, the fraction unbound at 0.5 ug/ml in [5] is 0.098. Also, the fraction unbound at 50 ug/ml in series [6] is 0.102. The clearance is 11.4 mL/min/kg in series [7], 10.5 mL/min/kg in [9], 130 mL/min/kg in series [18] and 2.35 mL/min/kg in series [20]. For the same molecule, the figures for the fraction unbound in series [8] and in series [14] were 0.078 and 0.184, respectively. The CL in [10] was found to be 11.9 mL/min/kg; in [19] it was 53.83 mL/min/kg. Moreover, the dose excreted in [11] is 76.9%. In addition, the Drug excretion in series [12] worked out at 44.6%. The Vd in series [13] stood at 0.0989 L/kg. The half-life was 4.1 h in series [15] and 120 h in [22]. In series [16], the k el is 1.68e-06 s⁻¹. The fraction unbound at 5 ug/ml in series [17] is 0.078. Also, the Kp in [21] came out at 3.5.
